Assay results taken from ChEMBL document CHEMBL4725466, “Discovery and SAR of Novel Disubstituted Quinazolines as Dual PI3Kalpha/mTOR Inhibitors Targeting Breast Cancer” (ACS Med Chem Lett, 2020).
Converted amounts (≈) assume the structure as drawn. The source made the active and inactive calls. The calls are words filed in the database; no cut-off is given here.

Tested on: not listed separately
Experiment: Kinetic aqueous solubility of compound in 2% DMSO/Phosphate buffer saline incubated for 90 mins under shaking condition by
Format: physicochemical
Conditions: 2% DMSO/phosphate buffered saline, read-out: Kinetic_solubility
Summary of the method: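 Maximum kinetic aqueous solubility measured in 2% DMSO/phosphate-buffered saline, pH 7.4.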

SMILES	solubility kinetic at 1.5 h [µM]
O=C(Nc1ccc(-c2nc(N3CCOCC3)c3ccccc3n2)cc1)Nc1ccc(S(=O)(=O)Nc2ccc(F)cc2)cc1	< 2
O=C(Nc1ccc(-c2nc(N3CCOCC3)c3ccccc3n2)cc1)Nc1ccc(S(=O)(=O)Nc2ccc(F)cc2F)cc1	4.3 (≈ 2.65 µg/mL)
O=C(Nc1ccc(-c2nc(N3CCOCC3)c3ccccc3n2)cc1)Nc1ccc(S(=O)(=O)Nc2ncccn2)cc1	13.6 (≈ 7.92 µg/mL)
CCC(=O)c1ccc(NC(=O)Nc2ccc(-c3nc(N4CCOCC4)c4ccccc4n3)cc2)cc1	4 (≈ 1.93 µg/mL)
O=C(Nc1ccc(-c2nc(N3CCOCC3)c3ccccc3n2)cc1)Nc1ccc(S(=O)(=O)Nc2ccccn2)cc1	< 2
CCOC(=O)c1ccc(NC(=O)Nc2ccc(-c3nc(N4CCOCC4)c4ccccc4n3)cc2)cc1	< 2
O=C(Nc1ccc(-c2nc(N3CCOCC3)c3ccccc3n2)cc1)Nc1ccc(S(=O)(=O)Nc2ccccc2)cc1	< 2

Target: T1, Serine/threonine-protein kinase mTOR (Homo sapiens, UniProt P42345)
Experiment: Inhibition of human mTOR at 10 uM using 4EBP1 as substrate after 120 mins by [gamma-33P]-ATP assay relative to control
Conditions: not given
Summary of the method: (§1)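 Single-point kinase screen by HotSpot radioisotope filter binding assay; compound at 10 μM with 10 μM ATP, reported as percent inhibition of PI3Kα and mTOR.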

SMILES	inhibition [%]
O=C(Nc1ccc(-c2nc(N3CCOCC3)c3ccccc3n2)cc1)Nc1ccc(S(=O)(=O)Nc2ccc(F)cc2)cc1	60
O=C(Nc1ccc(-c2nc(N3CCOCC3)c3ccccc3n2)cc1)Nc1ccc(S(=O)(=O)Nc2ccc(F)cc2F)cc1	70
CCC(=O)c1ccc(NC(=O)Nc2ccc(-c3nc(N4CCOCC4)c4ccccc4n3)cc2)cc1	73
CCOC(=O)c1ccc(NC(=O)Nc2ccc(-c3nc(N4CCOCC4)c4ccccc4n3)cc2)cc1	81
O=C(Nc1ccc(-c2nc(N3CCOCC3)c3ccccc3n2)cc1)Nc1ccc(S(=O)(=O)Nc2ccccc2)cc1	75

Target: T2, PI3-kinase p110-alpha/p85-alpha (Homo sapiens) (UniProt P27986+P42336)
Experiment: Inhibition of human PI3K p110alpha/p85alpha at 10 uM using PIP2 as substrate incubated for 10 mins followed by ATP addition and measured after 30 mins in presence of 10 uM ATP by HTRF assay relative to control
Format: protein-complex assay
Conditions: not given

SMILES	inhibition [%]
O=C(Nc1ccc(-c2nc(N3CCOCC3)c3ccccc3n2)cc1)Nc1ccc(S(=O)(=O)Nc2ccc(F)cc2)cc1	54
O=C(Nc1ccc(-c2nc(N3CCOCC3)c3ccccc3n2)cc1)Nc1ccc(S(=O)(=O)Nc2ccc(F)cc2F)cc1	56
O=C(Nc1ccc(-c2nc(N3CCOCC3)c3ccccc3n2)cc1)Nc1ccc(S(=O)(=O)Nc2ncccn2)cc1	83
CCC(=O)c1ccc(NC(=O)Nc2ccc(-c3nc(N4CCOCC4)c4ccccc4n3)cc2)cc1	77
O=C(Nc1ccc(-c2nc(N3CCOCC3)c3ccccc3n2)cc1)Nc1ccc(S(=O)(=O)Nc2ccccn2)cc1	84
CCOC(=O)c1ccc(NC(=O)Nc2ccc(-c3nc(N4CCOCC4)c4ccccc4n3)cc2)cc1	73
O=C(Nc1ccc(-c2nc(N3CCOCC3)c3ccccc3n2)cc1)Nc1ccc(S(=O)(=O)Nc2ccccc2)cc1	63

Tested on: not listed separately
Experiment: Half life in CD1 mouse liver microsomes at 1 uM incubated for 60 mins under shaking condition by LC-MS/MS analysis
Format: ADME, Microsome
Conditions: not given
Summary of the method: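 Metabolic stability in mouse liver microsomes with test compound at 1 μM; result expressed as t1/2 (min).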

SMILES	half-life at 1 µM [min]
O=C(Nc1ccc(-c2nc(N3CCOCC3)c3ccccc3n2)cc1)Nc1ccc(S(=O)(=O)Nc2ccc(F)cc2)cc1	> 60
O=C(Nc1ccc(-c2nc(N3CCOCC3)c3ccccc3n2)cc1)Nc1ccc(S(=O)(=O)Nc2ccc(F)cc2F)cc1	> 60
O=C(Nc1ccc(-c2nc(N3CCOCC3)c3ccccc3n2)cc1)Nc1ccc(S(=O)(=O)Nc2ncccn2)cc1	> 60
CCC(=O)c1ccc(NC(=O)Nc2ccc(-c3nc(N4CCOCC4)c4ccccc4n3)cc2)cc1	> 60
O=C(Nc1ccc(-c2nc(N3CCOCC3)c3ccccc3n2)cc1)Nc1ccc(S(=O)(=O)Nc2ccccn2)cc1	37.8
CCOC(=O)c1ccc(NC(=O)Nc2ccc(-c3nc(N4CCOCC4)c4ccccc4n3)cc2)cc1	30.5
O=C(Nc1ccc(-c2nc(N3CCOCC3)c3ccccc3n2)cc1)Nc1ccc(S(=O)(=O)Nc2ccccc2)cc1	23.5

Target: T1, Serine/threonine-protein kinase mTOR
Experiment: Inhibition of human mTOR at 10 uM using 4EBP1 as substrate after 120 mins by [gamma-33P]-ATP assay
Conditions: not given
Summary of the method: as §1

SMILES	inhibition
O=C(Nc1ccc(-c2nc(N3CCOCC3)c3ccccc3n2)cc1)Nc1ccc(S(=O)(=O)Nc2ccc(F)cc2)cc1	Active
CC(=O)c1ccc(Nc2nc(N3CCOCC3)c3ccccc3n2)cc1	Active
O=C(Nc1ccc(-c2nc(N3CCOCC3)c3ccccc3n2)cc1)Nc1ccc(S(=O)(=O)Nc2ccc(F)cc2F)cc1	Active
O=S(=O)(Nc1ccccn1)c1ccc(Nc2nc(N3CCOCC3)c3ccccc3n2)cc1	Active
Oc1ccc(-c2nc(N3CCOCC3)c3ccccc3n2)cn1	Active
CCOC(=O)c1ccc(Nc2nc(N3CCOCC3)c3ccccc3n2)cc1	Active
O=C(Nc1ccc(-c2nc(N3CCOCC3)c3ccccc3n2)cc1)Nc1ccc(S(=O)(=O)Nc2ncccn2)cc1	Active
N#Cc1cccc(-c2nc(N3CCOCC3)c3ccccc3n2)c1	Active
NS(=O)(=O)c1ccc(Nc2nc(N3CCOCC3)c3ccccc3n2)cc1	Active
CCC(=O)c1ccc(NC(=O)Nc2ccc(-c3nc(N4CCOCC4)c4ccccc4n3)cc2)cc1	Active
O=C(Nc1ccc(-c2nc(N3CCOCC3)c3ccccc3n2)cc1)Nc1ccc(S(=O)(=O)Nc2ccccn2)cc1	Active
O=C(O)c1cccc(-c2nc(N3CCOCC3)c3ccccc3n2)c1	Active
CCOC(=O)c1ccc(NC(=O)Nc2ccc(-c3nc(N4CCOCC4)c4ccccc4n3)cc2)cc1	Active
O=S(=O)(Nc1ncccn1)c1ccc(Nc2nc(N3CCOCC3)c3ccccc3n2)cc1	Active
O=C(Nc1ccc(-c2nc(N3CCOCC3)c3ccccc3n2)cc1)Nc1ccc(S(=O)(=O)Nc2ccccc2)cc1	Active

Target: T2, PI3-kinase p110-alpha/p85-alpha (Homo sapiens)
Experiment: Inhibition of human PI3K p110alpha/p85alpha at 10 uM using PIP2 as substrate incubated for 10 mins followed by ATP addition and measured after 30 mins in presence of 10 uM ATP by HTRF assay
Format: protein-complex assay
Conditions: not given

SMILES	inhibition
O=C(Nc1ccc(-c2nc(N3CCOCC3)c3ccccc3n2)cc1)Nc1ccc(S(=O)(=O)Nc2ccc(F)cc2)cc1	Active
CC(=O)c1ccc(Nc2nc(N3CCOCC3)c3ccccc3n2)cc1	Active
O=C(Nc1ccc(-c2nc(N3CCOCC3)c3ccccc3n2)cc1)Nc1ccc(S(=O)(=O)Nc2ccc(F)cc2F)cc1	Active
O=S(=O)(Nc1ccccn1)c1ccc(Nc2nc(N3CCOCC3)c3ccccc3n2)cc1	Active
Oc1ccc(-c2nc(N3CCOCC3)c3ccccc3n2)cn1	Active
CCOC(=O)c1ccc(Nc2nc(N3CCOCC3)c3ccccc3n2)cc1	Active
O=C(Nc1ccc(-c2nc(N3CCOCC3)c3ccccc3n2)cc1)Nc1ccc(S(=O)(=O)Nc2ncccn2)cc1	Active
N#Cc1cccc(-c2nc(N3CCOCC3)c3ccccc3n2)c1	Active
NS(=O)(=O)c1ccc(Nc2nc(N3CCOCC3)c3ccccc3n2)cc1	Active
CCC(=O)c1ccc(NC(=O)Nc2ccc(-c3nc(N4CCOCC4)c4ccccc4n3)cc2)cc1	Active
O=C(Nc1ccc(-c2nc(N3CCOCC3)c3ccccc3n2)cc1)Nc1ccc(S(=O)(=O)Nc2ccccn2)cc1	Active
O=C(O)c1cccc(-c2nc(N3CCOCC3)c3ccccc3n2)c1	Active
CCOC(=O)c1ccc(NC(=O)Nc2ccc(-c3nc(N4CCOCC4)c4ccccc4n3)cc2)cc1	Active
O=S(=O)(Nc1ncccn1)c1ccc(Nc2nc(N3CCOCC3)c3ccccc3n2)cc1	Active
O=C(Nc1ccc(-c2nc(N3CCOCC3)c3ccccc3n2)cc1)Nc1ccc(S(=O)(=O)Nc2ccccc2)cc1	Active
